Data set [1] relates to Nucleic Acid. As to the kind of experiment: Induction of DNA damage in Escherichia coli pBR322 assessed as supercoiled DNA cleavage at 25 uM after 24 hrs by agarose gel electrophoresis in presence of Cu2+. The class given is nucleic-acid assay. In outline:
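Compound with Cu(II) at 1:1, no added reducing agent. Mixture holds 100 ng form I pBR322 in 10 mM MOPS, pH 7.4, incubated 37 °C for 24 h. Supercoiled-to-nicked (form II) cleavage read on gel against a DNA-only lane.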

Data set [2] can be described thus: Hydrogen peroxide release activity in potassium phosphate buffer at pH 7.4 after 60 mins by […] based colorimetric assay in presence of catalase. Format: physicochemical. Conditions: pH 7.4, 1 h. In outline:
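Compound incubated at pH 7.4 for 1 h. Reaction mixture then treated with catalase before the xylenol orange colorimetric read-out for H2O2.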

A short description of data set [3]: Hydrogen peroxide release activity in potassium phosphate buffer at pH 7.4 after 60 mins by […] based colorimetric assay. To be noted: pH 7.4, 1 h. Format: physicochemical. In outline:
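Compound incubated in pH 7.4 buffer for 1 h. H2O2 then estimated with a xylenol orange-based colorimetric method.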

The test system of data set [4] is Nucleic Acid. In words: Induction of DNA damage in Escherichia coli pBR322 assessed as supercoiled DNA cleavage at 25 uM after 24 hrs by agarose gel electrophoresis. The class given is nucleic-acid assay. In outline: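 Compound at 25 µM without Cu(II) and with no added reducing agent, incubated with supercoiled pBR322 plasmid DNA. Damage assessed as cleavage of supercoiled form on gel.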

Data set [5] can be described thus: Superoxide release activity in potassium phosphate buffer at pH 7.4 and 25 uM after 30 mins by […]. The procedure, abridged:
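Compound incubated in pH 7.4 buffer. Superoxide detected by luminol-based chemiluminescence.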

For data set [6], the system named is Nucleic Acid. As to the kind of experiment: Induction of DNA damage in Escherichia coli pBR322 assessed as supercoiled DNA cleavage at 10 uM after 24 hrs by agarose gel electrophoresis in presence of Cu2+. The class given is nucleic-acid assay. The procedure, abridged:
(§1)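 Concentration course of 1–10 µM compound with an equimolar amount of Cu(II). Mixture holds 100 ng supercoiled pBR322 plasmid (form I) in 10 mM MOPS, pH 7.4, incubated 37 °C for 24 h. Cleavage to nicked form II read on gel against a DNA-only lane.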

The test system of data set [7] is Nucleic Acid. As to the kind of experiment: Induction of DNA damage in Escherichia coli pBR322 assessed as supercoiled DNA cleavage at 1 uM after 24 hrs by agarose gel electrophoresis in presence of Cu2+. Format: nucleic-acid assay. The procedure, abridged:
as §1

Data set [8] can be described thus: Superoxide release activity in potassium phosphate buffer at pH 7.4 and 25 uM after 30 mins by […] in presence of superoxide dismutase. The procedure, abridged:
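Compound incubated in pH 7.4 buffer with superoxide dismutase present. Superoxide read by luminol-based chemiluminescence.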

SMILES strings stand for the structures. Calls of active or inactive are those of the source. The calls are words filed in the database; no cut-off is given here.

For the molecule `COc1ccc(C2=C(N3CCCC3)C(=O)c3ccccc3C2=O)cc1`, the result in data set [1] was Active. Further, the outcome in data set [2] and in data set [3] was Active. The outcome in data set [4] was inactive.

As to `O=C1C(NCc2ccccc2)=C(c2ccccc2)C(=O)c2ccccc21`, in data set [1], the outcome was Active. In addition, the Activity in data set [3] was less than 2 µM. Further, in data set [4], the result was inactive.

Turning to `CCCCNC1=C(c2ccccc2)C(=O)c2ccccc2C1=O`, the Activity in data set [3] was less than 2 µM.

On to `C=CCNC1=C(c2ccccc2)C(=O)c2ccccc2C1=O`, for which, in data set [3], the Activity was less than 2 µM.

In the case of `C1CCNC1` [PYRROLIDINE], in data set [3], the Activity result was “Not Active”. The outcome in data set [5] was inactive.

Regarding `NC1=C(c2ccccc2)C(=O)c2ccccc2C1=O`, the Activity in data set [3] is less than 2 µM.

Consider `CCCNC1=C(c2ccccc2)C(=O)c2ccccc2C1=O`, for which the result in data set [1] was Active. Also, the Activity in data set [3] is less than 2 µM. Besides, in data set [4], the outcome was inactive.

As for `O=C1C(c2ccccc2)=C(N2CCCC2)C(=O)c2ccccc21`, the result in data set [1], in data set [6], in data set [7], in data set [8] and in data set [5] was Active. The result in data set [2] was Active. Moreover, in data set [4], the result was inactive.

In the case of `O=C1C(Nc2ccccc2)=C(c2ccccc2)C(=O)c2ccccc21`, in data set [1], the result was Active. Also, in data set [3], the Activity is less than 2 µM. Moreover, the outcome in data set [4] was inactive.

Molecule `O=C1C(Nc2ccc([N+](=O)[O-])cc2)=C(c2ccccc2)C(=O)c2ccccc21` displayed an Activity in data set [3] of less than 2 µM.

Take `O=C1C(NCc2ccc(Cl)cc2)=C(c2ccccc2)C(=O)c2ccccc21`: in data set [3], the Activity is less than 2 µM.

Consider `O=C1C(c2ccccc2)=C(N2CCCCC2)C(=O)c2ccccc21`, for which the outcome in data set [1] was Active. In data set [4], the outcome was inactive.

Take `COc1ccc(NC2=C(c3ccccc3)C(=O)c3ccccc3C2=O)cc1`: the Activity in data set [3] is less than 2 µM.

Molecule `COc1ccc(CNC2=C(c3ccccc3)C(=O)c3ccccc3C2=O)cc1` showed an Activity in data set [3] of less than 2 µM.

As for `CN1CCCC1` [N-METHYL PYRROLIDINE (NMP)], the Activity result in data set [3] is recorded as “Not Active”. Besides, in data set [5], the outcome was inactive.

On to `COc1ccccc1C1=C(N2CCCC2)C(=O)c2ccccc2C1=O`, for which the outcome in data set [1] was Active. Also, the result in data set [2] and in data set [3] was Active. Besides, in data set [4], the outcome was inactive.

Consider `O=C1C(c2ccc(F)cc2)=C(N2CCCC2)C(=O)c2ccccc21`, for which the result in data set [1] was Active. Further, the outcome in data set [2] and in data set [3] was Active. In addition, the outcome in data set [4] was inactive.

With `CN(C)CCNC1=C(c2ccccc2)C(=O)c2ccccc2C1=O`, the Activity in data set [3] is less than 2 µM.
